According to ChEMBL document CHEMBL2169809, “Identification of high-affinity P2Y₁₂ antagonists based on a phenylpyrazole glutamic acid piperazine backbone” (J Med Chem, 2012):

Legend:
P2Y purinoceptor 12 = P2Y purinoceptor 12 (Homo sapiens, UniProt Q9H244); experiment: Displacement of [33P]2-MeS-ADP from human recombinant P2Y12 receptor expressed in CHO cell membranes by scintillation counting method
Platelet = experiment: Inhibition of ADP-stimulated platelet aggregation in human platelet rich plasma by 96-well format based turbidimetric method; assay type: functional
Method in brief: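 Citrated (ACD-A) donor blood was spun at 150g for 15 min at room temperature to give PRP. PRP was adjusted with PPP to 3 × 10^8 platelets/mL. Compound, diluted in NaCl, was preincubated with hPRP for 5 min before ADP was added.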

Sequence of P2Y purinoceptor 12 (Q9H244 whole entry): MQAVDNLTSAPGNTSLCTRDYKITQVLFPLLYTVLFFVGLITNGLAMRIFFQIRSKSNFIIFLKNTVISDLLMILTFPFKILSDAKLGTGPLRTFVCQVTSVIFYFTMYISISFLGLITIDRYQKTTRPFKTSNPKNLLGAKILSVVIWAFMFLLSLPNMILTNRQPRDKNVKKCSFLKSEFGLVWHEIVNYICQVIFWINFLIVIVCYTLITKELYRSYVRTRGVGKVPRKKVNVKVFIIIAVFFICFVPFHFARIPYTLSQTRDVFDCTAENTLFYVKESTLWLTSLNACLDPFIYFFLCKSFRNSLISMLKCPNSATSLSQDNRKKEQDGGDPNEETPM

Compound | Ki (P2Y purinoceptor 12) | IC50 (Platelet)
CCOC(=O)N1CCN(C(=O)[C@H](CCC(=O)O)NC(=O)c2cc(OCC(=O)N3CCC(C(=O)NC4CCC4)C3)n(-c3ccccc3)n2)CC1 (stereo not given in full) | 238 nM | 3130 nM
CCOC(=O)N1CCN(C(=O)[C@H](CC(C)C)NC(=O)c2cc(OCC(=O)N3CCC[C@H]3C(=O)NC3CCC3)n(-c3ccccc3)n2)CC1 | 207 nM | > 5000 nM
O=C(O)CC[C@H](NC(=O)c1cc(OCC(=O)N2CCC[C@H]2C(=O)NC2CCC2)n(-c2ccccc2)n1)C(=O)N1CCN(C(=O)OC2CCC2)CC1 | 5 nM | 14 nM
O=C(O)CC[C@H](NC(=O)c1cc(OCC(=O)N2CCC[C@H]2C(=O)NC2CCC2)n(-c2ccccc2)n1)C(=O)N1CCN(C(=O)OCc2ccccc2)CC1 | 5.7 nM | 124 nM
CCOC(=O)N1CCN(C(=O)[C@H](CCC(=O)O)NC(=O)c2cc(OCC(=O)N3CCC[C@H]3C(=O)N(C)C3CCC3)n(-c3ccccc3)n2)CC1 | 27 nM | 220 nM
CCOC(=O)N1CCN(C(=O)[C@H](CCNS(C)(=O)=O)NC(=O)c2cc(OCC(=O)N3CCC[C@H]3C(=O)NC3CCC3)n(-c3ccccc3)n2)CC1 | 23 nM | –
CCOC(=O)N1CCN(C(=O)[C@H](C)NC(=O)c2cc(OCC(=O)N3CCC[C@H]3C(=O)NC3CCC3)n(-c3ccccc3)n2)CC1 | 111 nM | 2210 nM
CCOC(=O)N1CCN(C(=O)[C@H](CCC(=O)O)NC(=O)c2cc(OCC(=O)N3CCC[C@H]3C(=O)NC3CCC3)n(-c3ccccc3)n2)C[C@@H]1C | 80 nM | 1510 nM
CCC[C@H](NC(=O)c1cc(OCC(=O)N2CCC[C@H]2C(=O)NC2CCC2)n(-c2ccccc2)n1)C(=O)N1CCN(C(=O)OCC)CC1 | 172 nM | 3610 nM
CCOC(=O)N1CCN(C(=O)[C@H](CCC(=O)O)NC(=O)c2cc(=O)n(-c3ccccc3)[nH]2)CC1 | > 5000 nM | > 10000 nM
CCOC(=O)N1CCN(C(=O)[C@H](CCC(=O)O)NC(=O)c2cc(OCC(=O)N3CCC[C@H]3c3ccccc3)n(-c3ccccc3)n2)CC1 | 33 nM | –
CCOC(=O)N1CCN(C(=O)[C@@H](NC(=O)c2cc(OCC(=O)N3CCC[C@H]3C(=O)NC3CCC3)n(-c3ccccc3)n2)C(C)C)CC1 | 183 nM | 1900 nM
CCOC(=O)N1CCN(C(=O)[C@H](CCC(=O)O)NC(=O)c2cc(OCC(=O)N3CCC[C@H]3c3nc(C)c[nH]3)n(-c3ccccc3)n2)CC1 | 56 nM | 380 nM
CCOC(=O)N1CCN(C(=O)[C@H](CCC(=O)O)NC(=O)c2cc(OCC(=O)N3CCCC3=O)n(-c3ccccc3)n2)CC1 | 173 nM | 900 nM
CCOC(=O)N1CCN(C(=O)[C@H](CCC(=O)O)NC(=O)c2cc(OCC(=O)N3CC[C@H]3C(=O)NC3CCC3)n(-c3ccccc3)n2)CC1 | 42 nM | 76 nM
CCOC(=O)N1CCN(C(=O)[C@H](CCC(=O)O)NC(=O)c2cc(OCC(=O)C3CCC3)n(-c3ccccc3)n2)CC1 | 574 nM | 7410 nM
CCCSc1nc(N[C@@H]2C[C@H]2c2ccc(F)c(F)c2)c2nnn([C@@H]3C[C@H](OCCO)[C@@H](O)[C@H]3O)c2n1 [TICAGRELOR] | 14 nM | 1830 nM
CCOC(=O)N1CCN(C(=O)[C@H](CCC(=O)O)NC(=O)c2cc(OCC(=O)N(CC)CC)n(-c3ccccc3)n2)CC1 | > 5000 nM | > 10000 nM
CCOC(=O)N1CCN(C(=O)[C@H](CCC(=O)O)NC(=O)c2cc(OCC(=O)N3CCC[C@H]3C(=O)NC3CCC3)n(-c3ccccc3)n2)[C@@H](C)C1 | 54 nM | 430 nM
CCOC(=O)N1CCN(C(=O)[C@H](CCCCO)NC(=O)c2cc(OCC(=O)N3CCC[C@H]3C(=O)NC3CCC3)n(-c3ccccc3)n2)CC1 | 202 nM | 2400 nM
CCOC(=O)N1CCN(C(=O)[C@H](CCC(=O)O)NC(=O)c2cc(OCC(=O)N3CCC[C@@H]3C(=O)NC3CC3)n(-c3ccccc3)n2)CC1 | 958 nM | –
CCOC(=O)N1CCN(C(=O)[C@H](CCC(=O)O)NC(=O)c2cc(OCC(=O)N3CCC[C@H]3C(=O)NC(C)C)n(-c3ccccc3)n2)CC1 | 56 nM | –
